Experimental data from ChEMBL document CHEMBL2424622, “Development of amino-pyrimidine inhibitors of c-Jun N-terminal kinase (JNK): kinase profiling guided optimization of a 1,2,3-benzotriazole lead” (Bioorg Med Chem Lett, 2013).

How the values were obtained:
[1] = biological target: Serine/threonine-protein kinase Nek7 (Homo sapiens, UniProt Q8TDX7); test: Competitive binding affinity to NEK7 (unknown origin) at 10 uM in presence of ATP relative to control
[2] = biological target: Tyrosine-protein kinase receptor UFO (Homo sapiens) (UniProt P30530); test: Competitive binding affinity to AXL (unknown origin) at 10 uM in presence of ATP relative to control
Chain of Tyrosine-protein kinase receptor UFO (Homo sapiens) (P30530 whole entry): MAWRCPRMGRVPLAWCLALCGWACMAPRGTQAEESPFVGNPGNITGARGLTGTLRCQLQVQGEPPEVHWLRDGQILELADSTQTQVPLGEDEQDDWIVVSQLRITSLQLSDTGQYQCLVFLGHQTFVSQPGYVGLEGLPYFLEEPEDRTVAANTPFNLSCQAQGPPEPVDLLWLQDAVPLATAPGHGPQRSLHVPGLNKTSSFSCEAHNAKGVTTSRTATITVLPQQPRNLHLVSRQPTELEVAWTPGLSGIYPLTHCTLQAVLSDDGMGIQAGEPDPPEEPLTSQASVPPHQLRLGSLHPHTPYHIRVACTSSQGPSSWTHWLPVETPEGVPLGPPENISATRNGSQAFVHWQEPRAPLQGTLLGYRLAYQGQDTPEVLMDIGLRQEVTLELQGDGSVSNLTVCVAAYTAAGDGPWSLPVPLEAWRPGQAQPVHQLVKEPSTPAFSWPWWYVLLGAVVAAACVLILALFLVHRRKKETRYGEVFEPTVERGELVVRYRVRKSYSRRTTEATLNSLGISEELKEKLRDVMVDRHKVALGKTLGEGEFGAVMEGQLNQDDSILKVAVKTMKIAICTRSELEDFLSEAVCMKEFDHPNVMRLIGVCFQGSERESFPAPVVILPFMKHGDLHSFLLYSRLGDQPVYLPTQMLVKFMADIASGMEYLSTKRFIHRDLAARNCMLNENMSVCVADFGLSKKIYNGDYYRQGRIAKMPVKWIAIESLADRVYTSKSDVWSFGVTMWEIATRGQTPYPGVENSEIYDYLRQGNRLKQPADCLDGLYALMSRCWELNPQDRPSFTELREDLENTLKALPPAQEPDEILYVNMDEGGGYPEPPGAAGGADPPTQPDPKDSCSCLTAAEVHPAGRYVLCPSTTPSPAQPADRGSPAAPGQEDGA

[3] = biological target: Serine/threonine-protein kinase 24 (Homo sapiens) (UniProt Q9Y6E0); test: Competitive binding affinity to MST3 (unknown origin) at 10 uM in presence of ATP relative to control
Chain of Serine/threonine-protein kinase 24 (Homo sapiens) (Q9Y6E0 whole entry, looked up): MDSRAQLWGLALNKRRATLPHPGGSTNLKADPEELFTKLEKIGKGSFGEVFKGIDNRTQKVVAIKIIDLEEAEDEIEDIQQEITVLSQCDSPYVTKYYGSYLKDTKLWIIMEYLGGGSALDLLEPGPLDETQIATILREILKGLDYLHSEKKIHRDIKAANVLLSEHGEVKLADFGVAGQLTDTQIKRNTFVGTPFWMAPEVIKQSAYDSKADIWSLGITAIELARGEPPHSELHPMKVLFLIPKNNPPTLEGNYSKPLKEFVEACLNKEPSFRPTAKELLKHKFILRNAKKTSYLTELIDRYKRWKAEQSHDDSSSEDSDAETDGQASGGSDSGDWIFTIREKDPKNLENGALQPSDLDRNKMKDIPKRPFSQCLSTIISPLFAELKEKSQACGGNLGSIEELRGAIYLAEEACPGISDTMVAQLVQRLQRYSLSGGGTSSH

[4] = species on record: Homo sapiens; test: Selectivity ratio of IC50 for human JNK2 to IC50 for human JNK1
Method in brief: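 JNK1 and JNK2 activities were each measured as phosphorylation of GST-ATF2 (19–96) with [γ-33P]ATP, and IC50s were determined for each enzyme. The ratio is JNK2 IC50 over JNK1 IC50. IC50s are the mean of at least three experiments.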

[5] = biological target: Serine/threonine-protein kinase pim-3 (Homo sapiens) (UniProt Q86V86); test: Competitive binding affinity to PIM3 (unknown origin) at 10 uM in presence of ATP relative to control
[6] = biological target: Serine/threonine-protein kinase N2 (Homo sapiens) (UniProt Q16513); test: Competitive binding affinity to PKN2 (unknown origin) at 10 uM in presence of ATP relative to control
Chain of Serine/threonine-protein kinase N2 (Homo sapiens) (Q16513 whole entry, looked up): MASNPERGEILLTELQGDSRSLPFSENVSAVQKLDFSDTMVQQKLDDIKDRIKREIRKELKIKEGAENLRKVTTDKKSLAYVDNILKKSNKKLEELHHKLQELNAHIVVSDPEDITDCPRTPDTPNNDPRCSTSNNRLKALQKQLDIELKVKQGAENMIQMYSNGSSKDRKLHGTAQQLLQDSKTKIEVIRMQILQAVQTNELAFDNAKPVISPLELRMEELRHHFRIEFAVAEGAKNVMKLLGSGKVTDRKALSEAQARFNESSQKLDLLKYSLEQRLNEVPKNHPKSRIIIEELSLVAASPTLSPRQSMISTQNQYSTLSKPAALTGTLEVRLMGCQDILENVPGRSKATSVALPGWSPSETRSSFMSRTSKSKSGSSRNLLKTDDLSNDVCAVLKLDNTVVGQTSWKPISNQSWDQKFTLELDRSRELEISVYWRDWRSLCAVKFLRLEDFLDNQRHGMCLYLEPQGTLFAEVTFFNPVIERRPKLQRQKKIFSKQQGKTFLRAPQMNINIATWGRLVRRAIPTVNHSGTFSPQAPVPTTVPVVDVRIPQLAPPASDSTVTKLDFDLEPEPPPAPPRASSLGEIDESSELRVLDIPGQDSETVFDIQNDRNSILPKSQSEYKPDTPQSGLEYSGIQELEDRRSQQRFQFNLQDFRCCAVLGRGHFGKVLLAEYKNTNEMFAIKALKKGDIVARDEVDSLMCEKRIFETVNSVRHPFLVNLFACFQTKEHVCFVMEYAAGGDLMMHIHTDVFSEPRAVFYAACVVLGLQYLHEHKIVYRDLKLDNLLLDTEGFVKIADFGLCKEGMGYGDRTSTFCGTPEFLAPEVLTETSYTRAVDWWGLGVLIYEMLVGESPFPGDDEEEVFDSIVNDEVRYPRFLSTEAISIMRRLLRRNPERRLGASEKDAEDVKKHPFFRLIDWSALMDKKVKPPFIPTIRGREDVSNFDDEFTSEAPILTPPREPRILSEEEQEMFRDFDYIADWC
Method in brief: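 In vitro ATP-site competition binding assay across a diverse panel of 128 kinases, with compound tested at a single concentration. Kinase selectivity scores (S15) were calculated from the panel profiles.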

[7] = biological target: T1, Serine/threonine-protein kinase LATS1 (Homo sapiens) (UniProt O95835); test: Competitive binding affinity to LATS1 (unknown origin) at 10 uM in presence of ATP relative to control
T1 sequence (whole entry): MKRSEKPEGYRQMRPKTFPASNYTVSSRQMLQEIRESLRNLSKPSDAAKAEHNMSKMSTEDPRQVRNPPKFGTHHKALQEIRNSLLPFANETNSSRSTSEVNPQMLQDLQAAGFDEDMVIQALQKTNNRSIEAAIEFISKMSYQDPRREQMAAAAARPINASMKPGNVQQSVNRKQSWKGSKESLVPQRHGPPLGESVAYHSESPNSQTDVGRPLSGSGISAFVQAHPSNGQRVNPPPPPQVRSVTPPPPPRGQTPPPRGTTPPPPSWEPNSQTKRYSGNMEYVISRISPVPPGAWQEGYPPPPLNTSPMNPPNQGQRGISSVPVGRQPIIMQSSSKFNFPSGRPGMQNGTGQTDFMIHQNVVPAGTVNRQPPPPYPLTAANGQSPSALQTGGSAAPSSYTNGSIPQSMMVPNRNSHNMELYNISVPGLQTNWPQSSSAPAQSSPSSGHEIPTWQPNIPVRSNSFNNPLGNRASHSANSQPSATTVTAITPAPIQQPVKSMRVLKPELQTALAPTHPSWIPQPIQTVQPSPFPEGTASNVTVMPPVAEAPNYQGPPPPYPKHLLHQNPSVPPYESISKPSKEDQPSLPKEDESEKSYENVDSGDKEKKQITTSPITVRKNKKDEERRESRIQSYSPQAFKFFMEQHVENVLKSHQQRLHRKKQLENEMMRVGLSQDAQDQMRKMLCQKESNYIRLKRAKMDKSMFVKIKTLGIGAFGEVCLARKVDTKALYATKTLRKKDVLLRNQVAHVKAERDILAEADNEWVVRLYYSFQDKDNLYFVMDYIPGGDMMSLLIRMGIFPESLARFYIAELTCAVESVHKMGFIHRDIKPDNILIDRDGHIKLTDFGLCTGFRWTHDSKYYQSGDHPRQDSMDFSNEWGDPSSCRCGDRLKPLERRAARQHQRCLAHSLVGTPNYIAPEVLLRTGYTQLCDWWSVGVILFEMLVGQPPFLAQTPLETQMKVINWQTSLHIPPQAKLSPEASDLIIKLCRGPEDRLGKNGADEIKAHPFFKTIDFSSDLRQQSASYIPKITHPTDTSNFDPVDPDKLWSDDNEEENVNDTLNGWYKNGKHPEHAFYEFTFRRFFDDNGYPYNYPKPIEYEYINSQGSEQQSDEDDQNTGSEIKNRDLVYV

[8] = biological target: LIM domain kinase 2 (Homo sapiens, UniProt P53671); test: Competitive binding affinity to LIMK2 (unknown origin) at 10 uM in presence of ATP relative to control
Chain of LIM domain kinase 2 (P53671 whole entry, looked up, the tested form may be a part): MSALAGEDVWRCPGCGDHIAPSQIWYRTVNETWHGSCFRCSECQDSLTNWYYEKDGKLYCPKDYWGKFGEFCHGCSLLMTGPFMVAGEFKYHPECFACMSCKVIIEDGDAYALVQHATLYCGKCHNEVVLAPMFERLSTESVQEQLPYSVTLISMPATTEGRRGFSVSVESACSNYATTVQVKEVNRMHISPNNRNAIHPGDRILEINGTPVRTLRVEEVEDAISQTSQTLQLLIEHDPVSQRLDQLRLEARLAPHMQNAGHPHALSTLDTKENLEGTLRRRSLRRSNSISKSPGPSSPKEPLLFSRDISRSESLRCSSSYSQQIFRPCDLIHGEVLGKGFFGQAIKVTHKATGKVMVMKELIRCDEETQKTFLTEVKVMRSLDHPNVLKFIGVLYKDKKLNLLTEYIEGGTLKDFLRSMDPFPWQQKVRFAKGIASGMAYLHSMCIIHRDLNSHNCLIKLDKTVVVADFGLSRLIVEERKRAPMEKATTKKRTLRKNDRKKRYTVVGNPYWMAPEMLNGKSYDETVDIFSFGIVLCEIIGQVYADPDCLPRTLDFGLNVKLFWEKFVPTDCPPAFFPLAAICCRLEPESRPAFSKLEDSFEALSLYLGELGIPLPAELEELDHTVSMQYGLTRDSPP
Method in brief: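 In vitro ATP-site competition binding assay, part of profiling against a diverse panel of 128 kinases. Each compound was tested at a single concentration of 10 µM. Kinome selectivity was summarized as S15 selectivity scores.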

[9] = biological target: T2, Bone morphogenetic protein receptor type-2 (Homo sapiens) (UniProt Q13873); test: Competitive binding affinity to BMPR2 (unknown origin) at 10 uM in presence of ATP relative to control
T2 sequence (whole entry): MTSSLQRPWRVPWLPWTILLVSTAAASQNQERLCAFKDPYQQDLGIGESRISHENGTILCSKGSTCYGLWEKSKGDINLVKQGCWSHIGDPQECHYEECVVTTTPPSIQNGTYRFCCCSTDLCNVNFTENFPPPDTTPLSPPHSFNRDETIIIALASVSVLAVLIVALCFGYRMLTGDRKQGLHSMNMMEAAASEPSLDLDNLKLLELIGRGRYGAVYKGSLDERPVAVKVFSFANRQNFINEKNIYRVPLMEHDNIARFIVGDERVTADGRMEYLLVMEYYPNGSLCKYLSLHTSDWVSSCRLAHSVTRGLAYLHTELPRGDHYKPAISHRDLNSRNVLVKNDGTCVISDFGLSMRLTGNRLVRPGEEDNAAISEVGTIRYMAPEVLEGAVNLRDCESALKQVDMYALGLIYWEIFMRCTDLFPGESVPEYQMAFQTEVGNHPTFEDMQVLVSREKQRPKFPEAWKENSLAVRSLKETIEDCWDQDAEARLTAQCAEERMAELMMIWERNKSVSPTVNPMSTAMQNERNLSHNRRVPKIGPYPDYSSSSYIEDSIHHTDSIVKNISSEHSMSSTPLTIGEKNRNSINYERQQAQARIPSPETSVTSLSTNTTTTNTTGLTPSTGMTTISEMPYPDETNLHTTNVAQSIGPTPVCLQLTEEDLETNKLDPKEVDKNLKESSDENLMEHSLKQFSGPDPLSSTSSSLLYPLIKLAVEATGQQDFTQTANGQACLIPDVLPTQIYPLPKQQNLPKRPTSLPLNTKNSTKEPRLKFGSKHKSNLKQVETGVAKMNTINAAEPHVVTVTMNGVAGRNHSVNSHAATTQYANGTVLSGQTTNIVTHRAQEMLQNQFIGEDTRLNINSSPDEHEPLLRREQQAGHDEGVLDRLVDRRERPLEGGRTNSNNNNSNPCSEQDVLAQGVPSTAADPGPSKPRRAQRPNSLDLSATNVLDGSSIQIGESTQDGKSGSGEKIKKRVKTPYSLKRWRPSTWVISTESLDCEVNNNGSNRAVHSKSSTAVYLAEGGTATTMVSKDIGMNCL

Chain of Serine/threonine-protein kinase Nek7 (Q8TDX7 whole entry, looked up): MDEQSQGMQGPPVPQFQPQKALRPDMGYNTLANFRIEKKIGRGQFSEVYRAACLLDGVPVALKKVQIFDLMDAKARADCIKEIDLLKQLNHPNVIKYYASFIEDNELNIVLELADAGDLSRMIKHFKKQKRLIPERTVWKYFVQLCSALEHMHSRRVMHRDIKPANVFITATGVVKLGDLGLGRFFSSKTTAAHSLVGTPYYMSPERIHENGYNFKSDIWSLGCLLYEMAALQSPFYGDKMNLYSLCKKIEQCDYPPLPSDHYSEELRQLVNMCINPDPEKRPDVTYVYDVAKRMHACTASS

SMILES	inhibition [1] [%]	inhibition [2] [%]	inhibition [3] [%]	Ratio IC50 [4]	inhibition [5] [%]	inhibition [6] [%]	inhibition [7] [%]	inhibition [8] [%]	inhibition [9] [%]
CS(=O)(=O)CCCOc1cccc2c1ccn2-c1ccnc(N[C@H]2CC[C@H](C(=O)N3CCC(O)CC3)CC2)n1	> 85	–	–	–	–	–	–	> 85	–
O[C@H]1CC[C@H](Nc2nccc(-c3n[nH]c4ccccc34)n2)CC1	–	100	–	–	–	67	–	100	–
O=C([C@H]1CC[C@H](Nc2nccc(-n3nnc4ccccc43)n2)CC1)N1CCOCC1	–	–	–	4	–	–	–	–	–

The remaining lines, values ahead:

inhibition [1] [%]	inhibition [2] [%]	inhibition [3] [%]	Ratio IC50 [4]	inhibition [5] [%]	inhibition [6] [%]	inhibition [7] [%]	inhibition [8] [%]	inhibition [9] [%]	SMILES
93	< 50	78	4	88	69	< 50	78	85	O[C@H]1CC[C@H](Nc2nccc(-n3nnc4ccccc43)n2)CC1
< 50	93	78	–	96	< 50	< 50	76	< 50	O[C@H]1CC[C@H](Nc2nccc(-n3ncc4ccccc43)n2)CC1
< 50	< 50	83	–	< 50	< 50	< 50	81	< 50	O[C@H]1CC[C@H](Nc2nccc(-n3ccc4ccccc43)n2)CC1
–	–	–	4	–	–	–	–	–	N[C@H]1CC[C@H](Nc2nccc(-n3nnc4ccccc43)n2)CC1
